Data on six molecules can be found in ChEMBL document CHEMBL3244020, “Trichloroacetamidines, a new class of positive inotropic agents” (J Med Chem, 1978).

One may read the pKa as the negative logarithm of the acid dissociation constant. Low readings indicate a stronger acid or weaker base, high ones a weaker acid or stronger base.

Activity calls are given as the source filed them. No cut-off for these calls is given here. Where only a bound is given, the exact number is not on record here.

Data set [1] relates to Canis familiaris. As to the kind of experiment: Positive inotropic activity in Beagle dog assessed as increase in left ventricular contractile force at 5 mg/kg, iv. The format is functional, organism-based. Set-up: dose 5 mg/kg. Conditions: Canis lupus familiaris, Heart left ventricle.
Data set [2] is described as follows: Positive inotropic activity in cat heart papillary muscle assessed as increase in contractile force at 2.5 ug/mL measured for 5 to 30 mins. The format is functional, Felis catus, Muscle tissue. The procedure, abridged: (§1)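 Right-ventricular cat papillary muscles in Krebs–Henseleit at 37 °C, field-stimulated at 1/s (4–10 ms, 6–10 V). Muscles equilibrated about 90 min, until force fell to 25–30% of original. Compound added and force recorded at 5, 10, 20 and 30 min, followed by ouabain 0.5 μg/mL. Positives were retested on three more preparations at ≥3 concentrations. Scored as mg increase in contractile force.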

For data set [3], the species on record is Felis catus. In words: Positive inotropic activity in heart papillary muscle isolated from reserpine-treated cat assessed as increase in contractile force at 10 ug/mL measured for 5 to 30 mins. The format is functional, tissue-based. Conditions: Muscle tissue. The method, boiled down: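 Cats pretreated with reserpine 0.5 mg/kg ip before papillary muscle isolation. Right-ventricular muscles kept in Krebs–Henseleit at 37 °C, stimulated at 1/s, and force recorded at 5–30 min after compound addition.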

Data set [4] in a line: (§2) Inhibition of calf heart Na+-K+ dependent ATPase after 10 to 20 mins. Conditions: read-out: I50. Set-up: species or system Bos taurus. The procedure, abridged: (§3)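 Partially purified membrane ATPase from calf heart or guinea pig renal cortex. Reaction started by final addition of enzyme. Incubated at 37 °C under air, with aliquots taken at 10 and 20 min. Liberated phosphate measured by the Lowry–Lopez method. I50 came from log inhibitor vs percent inhibition lines, at least three points. This was done only where acute inhibition was >50% at 1 × 10⁻³ M.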

Data set [5] has as its system Canis familiaris. In words: Positive inotropic activity in Beagle dog assessed as increase in left ventricular contractile force at 1.25 mg/kg, iv measured within 5 mins (reference value: 76 g). The format is functional, Canis lupus familiaris, Heart left ventricle.
Data set [6] has as its system Canis familiaris. As to the kind of experiment: Positive inotropic activity in Beagle dog assessed as increase in left ventricular dp/dt maximum at 1.25 mg/kg, iv. The format is functional, organism-based. Set-up: dose 1.25 mg/kg. Conditions: Canis lupus familiaris, Heart left ventricle.
The species entered for data set [7] is Felis catus. In words: Positive inotropic activity in cat heart papillary muscle assessed as increase in contractile force up to 10 ug/mL measured for 5 to 30 mins in presence of beta-adrenergic inhibitor sotalol. The format is functional, tissue-based. The method, boiled down: (§4)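 Cat right-ventricular papillary muscle in Krebs–Henseleit at 37 °C, electrically driven at 1/s. Force recorded 5–30 min after compound, in the presence of the β-blocker sotalol at 10 μg/mL. Scored as mg increase in contractile force.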

The subject of data set [8] is Canis familiaris. As to the kind of experiment: Toxicity in Beagle dog assessed as reduction in mean arterial pressure at 5 mg/kg, iv. The format is organism-based, Canis lupus familiaris, Artery. Set-up: dose 5 mg/kg, route intravenous. Conditions: in vivo.
Data set [9] in a line: Positive inotropic activity in cat heart papillary muscle assessed as increase in contractile force at 0.156 ug/mL measured for 5 to 30 mins. The format is functional, Felis catus, Muscle tissue. The method, boiled down: (§5)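 Right-ventricular cat papillary muscles in Krebs–Henseleit solution at 37 °C, paced at 1/s (4–10 ms, 6–10 V square waves). Equilibrated about 90 min; compound added once force had fallen to 25–30% of original (1.5–2 h). Force recorded 5, 10, 20 and 30 min after addition, then ouabain 0.5 μg/mL added. Increase over 20% scored positive. Actives retested on three further preparations at ≥3 concentrations.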

The subject of data set [10] is Canis familiaris. As to the kind of experiment: Toxicity in Beagle dog assessed as effect on mean arterial pressure at 1.25 mg/kg, iv. The format is organism-based, Canis lupus familiaris, Artery. Set-up: dose 1.25 mg/kg, route intravenous. Conditions: in vivo.
Data set [11] concerns Canis familiaris. As to the kind of experiment: Positive inotropic activity in Beagle dog assessed as increase in left ventricular contractile force at 1.25 mg/kg, iv measured after 1 hr. Conditions: Canis lupus familiaris, Heart left ventricle. The format is functional, organism-based. Also noted: dose 1.25 mg/kg.
Data set [12] in a line: Positive inotropic activity in cat heart papillary muscle assessed as increase in contractile force at 1.7 ug/mL measured for 10 mins (reference value: 855 mg). The format is functional, Felis catus, Muscle tissue. The procedure, abridged: (§6)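 Electrically paced (1/s) right-ventricular cat papillary muscles in Krebs–Henseleit solution at 37 °C. Compound added after force declined to 25–30% of original following about 90 min equilibration. Contractile force followed over time to peak and to end of action. Values are the average of four experiments.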

Data set [13] in a line: Inhibition of calf heart Na+-K+ dependent ATPase preincubated for 30 mins measured after 10 to 20 mins. Set-up: species or system Bos taurus. The following applies: read-out: I50. The procedure, abridged:
(§7)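 Partially purified membrane ATPase from calf heart or guinea pig renal cortex. Inhibitor plus enzyme were preincubated 30 min at 10× final concentrations, then added to the otherwise complete assay system. Incubated at 37 °C under air, with aliquots taken at 10 and 20 min. Liberated phosphate measured by the Lowry–Lopez method. I50 came from log inhibitor vs percent inhibition lines, at least three points.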

Data set [14] in a line: Dissociation constant, pKa of the compound. The format is physicochemical. The method, boiled down: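 pKa determined in water or in 30% EtOH–70% H2O, depending on compound.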
Data set [15] can be described thus: Positive inotropic activity in cat heart papillary muscle assessed as increase in contractile force at 10 ug/mL measured for 5 to 30 mins. The format is functional, Felis catus, Muscle tissue. The method, boiled down:
as §1

Data set [16] deals with Canis familiaris. In words: Toxicity in Beagle dog assessed as increase in heart rate at 1.25 to 5 mg/kg, iv measured within 2 mins. The format is organism-based, Canis lupus familiaris. Set-up: dose 1.25-5 mg/kg, route intravenous. The following applies: in vivo.
In data set [17] the test system is Canis familiaris. In words: Positive inotropic activity in Beagle dog assessed as increase in left ventricular pressure at 1.25 mg/kg, iv. The format is functional, organism-based. Also noted: dose 1.25 mg/kg. Conditions: Canis lupus familiaris, Heart left ventricle.
The species named for data set [18] is Felis catus. As to the kind of experiment: Positive inotropic activity in cat heart papillary muscle assessed as increase in contractile force at 1.7 ug/mL measured up to 45 mins. The format is functional, tissue-based. The following applies: Muscle tissue. The procedure, abridged:
as §6

Data set [19] can be described thus: Positive inotropic activity in cat heart papillary muscle assessed as concentration required to increase contractile force by 500 mg measured for 5 to 30 mins. The format is functional, Felis catus, Muscle tissue. The procedure, abridged:
as §1

A short description of data set [20]: Positive inotropic activity in cat heart papillary muscle assessed as increase in contractile force at 0.8 ug/mL measured for 5 mins (reference value: 1080 mg). The format is functional, Felis catus, Muscle tissue.
Data set [21] can be described thus: Positive inotropic activity in cat heart papillary muscle assessed as increase in contractile force at 1 ug/mL measured for 5 to 30 mins. The format is functional, Felis catus, Muscle tissue. The procedure, abridged:
as §5

A short description of data set [22]: Positive inotropic activity in cat heart papillary muscle assessed as increase in contractile force at 2 ug/mL measured for 5 to 30 mins. The format is functional, Felis catus, Muscle tissue. The procedure, abridged:
as §5

Data set [23] concerns Canis familiaris. In words: Positive inotropic activity in Beagle dog assessed as increase in left ventricular contractile force at 50 mg/kg, iv. The format is functional, organism-based. Set-up: dose 50 mg/kg. The following applies: Canis lupus familiaris, Heart left ventricle.
Data set [24] is described as follows: Positive inotropic activity in cat heart papillary muscle assessed as increase in contractile force at 0.5 ug/mL measured for 5 to 30 mins. The format is functional, Felis catus, Muscle tissue. The method, boiled down:
as §5

Data set [25] in a line: (§8) Inhibition of guinea pig kidney Na+-K+ dependent ATPase after 10 to 20 mins. Set-up: species or system Cavia porcellus. Conditions: read-out: I50. The method, boiled down:
as §3

A short description of data set [26]: Inhibition of guinea pig kidney Na+-K+ dependent ATPase preincubated for 30 mins measured after 10 to 20 mins. Set-up: species or system Cavia porcellus. The following applies: read-out: I50. The method, boiled down:
as §7

The species entered for the next data set is Bos taurus. The description is as §2. The method, boiled down:
as §3

For a further data set, the species on record is Cavia porcellus. Described as §8. The method, boiled down: as §3
The species named for data set [27] is Felis catus. In words: Positive inotropic activity in cat heart papillary muscle assessed as increase in contractile force at 10 ug/mL measured for 5 to 30 mins in presence of beta-adrenergic inhibitor sotalol. The format is functional, tissue-based. The procedure, abridged: as §4
The nature of data set [28]: Positive inotropic activity in cat heart papillary muscle assessed as increase in contractile force at 0.63 ug/mL measured for 5 to 30 mins. The format is functional, Felis catus, Muscle tissue. The method, boiled down:
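Right-ventricular papillary muscles from cat hearts in a 100-mL bath of Krebs–Henseleit solution at 37 °C, driven electrically with square waves of 4–10 ms, 6–10 V, 1/s. Equilibrated about 90 min until force fell to 25–30% of initial. Compound added, contractile force read at 5, 10, 20 and 30 min, then ouabain 0.5 μg/mL as a responsiveness check. Positive inotropy means a rise above 20%.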

Take `N=C(NCc1c[nH]c2ccccc12)C(Cl)(Cl)Cl`: the outcome in the data set on Canis familiaris [1], in the data set listed under Felis catus [3], with Canis familiaris [6], in the data set listed under Felis catus [7], with Canis familiaris [11] and in the data set with Canis familiaris [17] was Active. Also, the outcome in the data set filed under Felis catus [18] was Active. The Activity in data set [2] is recorded as 201 mg; with Canis familiaris [5] it was 125 g; in the data set with Canis familiaris [8], “Toxic”; in data set [9], 201 mg; in the data set with Canis familiaris [10], “Non-toxic”; in data set [12], 1375 mg. Also, the figures for the Activity (in data set [15]; in the data set with Canis familiaris [16]; in [19]) were more than 600 mg, “Toxic” and 1.27 µg/mL, respectively. The values for the IC50 in data set [4] and in [13] were 45 µM and 20 µM, respectively. The pKa in [14] is 6.

With `CC(CCc1ccc(O)cc1)NCCc1ccc(O)c(O)c1` (stereo unspecified) [DOBUTAMINE], the Activity in data set [20] worked out at 1640 mg.

With `C[C@@H]1O[C@@H](O[C@H]2C[C@@H](O)[C@]3(CO)[C@H]4[C@H](O)C[C@]5(C)[C@@H](C6=CC(=O)OC6)CC[C@]5(O)[C@@H]4CC[C@]3(O)C2)[C@H](O)[C@H](O)[C@H]1O` [OUABAIN], the figures for the Activity in data set [21], in [22] and in [24] were more than 600 mg, more than 600 mg and 201 mg, respectively. In addition, the IC50 in data set [4] is 0.5 µM; in data set [13], 0.2 µM; in data set [25], 0.5 µM. In addition, in the data set on Canis familiaris [23], the outcome was Active.

In the case of `N=C(NCCc1c[nH]c2ccccc12)C(Cl)(Cl)Cl`, the Activity in [2] was 201 mg; in data set [9], 201 mg; in [15] it was more than 600 mg; in data set [19] it was 2.33 µg/mL. The results for the IC50 in data set [26], in data set [4] and in data set [25] were 4 µM, 33 µM and 150 µM, respectively. Moreover, the result in the data set listed under Felis catus [7] was Active.

As for `N=C(NCc1ccccc1CO)C(Cl)(Cl)Cl`, the I50 entry in the data set listed under Bos taurus and in the data set listed under Cavia porcellus was “inactive” in each case. The result in the data set listed under Felis catus [7] was Active. Also, the Activity in data set [15] was found to be 201 mg.

Take `CNC(=N)C(Cl)(Cl)Cl.Cl`: the Activity in [2] is more than 600 mg; in [15], more than 600 mg; in data set [28], 201 mg; in data set [19], 0.98 µg/mL. Moreover, in data set [4], the IC50 is 1000 µM. Moreover, in the data set filed under Felis catus [27], the outcome was inactive. Also, the I50 result in the data set listed under Cavia porcellus was “inactive”.
